# STAT3 act = increases IL-6 driven STAT3 reporter signal. U3A cells, IL-6 STAT3-luciferase reporter, luminescence; 100% = signal with IL-6 EC80 alone. activation (% of control), % at 5.6 µM. 190,000 compounds, 0.91% hits;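 active = activation above the screen-wide mean of compound activation plus 3 SD, cut at about 130% in these data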
#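 Material: human U3A cells carrying STAT3-luciferase construct. Measured by: reporter luminescence signal. Timing: compound 1 h, then IL-6 6 h at 37 °C.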
# STAT1 blocker = reduces IFN-gamma driven STAT1 reporter signal | NIH 3T3 STAT1-luciferase reporter, luminescence | inhibition, % at 5.5 µM | 200,000 compounds, 0.35% hits | AID 920;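 active = inhibition above a set limit, the mean inhibition across all tested compounds plus 3 SD, cut at about 34% in these data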
# STAT3 inh = STAT3 signaling inhibition | AID 862 | U3A cells, IL-6 STAT3-luciferase reporter, luminescence; host cell line lacks STAT1 | inhibition, % at 5.5 µM | 190,000 compounds, 0.89% hits;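 active = inhibition above the mean inhibition across all screened compounds plus 3 SD, cut at about 44% in these data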
# APP 5'UTR act = APP 5'UTR luciferase reporter activation | 190,000 compounds, 1% hits | activation, % at 2 µM | SH-SY5Y APP 5'UTR luciferase reporter, luminescence; zero percent = DMSO vehicle wells | AID 1276;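 active = activation above a set limit, based on mean plus 3 SD of controls, cut at about 140% in these data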
# STAT1 activator = activators of IFN-gamma induced STAT1 signaling. activation (% of control), % at 5.5 µM. NIH 3T3 STAT1-luciferase reporter, luminescence; 100% = IFN-gamma alone, no compound. 200,000 compounds, 2.6% hits;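 active = activation above the screen-wide mean activation plus 3 SD, cut at about 130% in these data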
# NF-kB expr up = raises NF-kB expression in human neuronal cells | 190,000 compounds, 1.6% hits | fold change at 12.5 µM | NF-kB reporter expression; hits give high values; in the data active = fold change above about 3.3
# Hits are given with their value; 0 = inactive; - = no result shown. Sampled rows, rich in hits. Any-hit rate of the full collection: about 4.9%.
SMILES,STAT3 act,STAT1 blocker,STAT3 inh,APP 5'UTR act,STAT1 activator,NF-kB expr up
O=C(Nc1ccc2c(c1)OCO2)c1cnccn1,0,0,0,0,130,0
O=C(Nc1nccs1)c1ccc(Br)o1,0,0,0,0,0,0
Cc1ccc(NCc2ccccc2O)c(C)c1,0,0,0,0,0,0
COc1ccc(-c2nc3ccccc3c(=O)o2)cc1OC,0,0,0,0,0,0
Cc1ccc(C2NC(=O)c3c(sc4c3CCN(C)C4)N2)s1 (stereo not drawn),0,0,0,0,138,0
CCC(C)C(NC(=O)C(C)NC(=O)CNC(=O)OC(C)(C)C)C(N)=O (stereo not drawn),0,0,0,0,0,0
O=C(Nc1ccc(Cl)cc1)OCc1cn(-c2ccc(Cl)cc2)nn1,0,0,0,-,0,0
COc1cccc(CC(=O)Nc2nc3ccccc3[nH]2)c1,0,0,0,0,0,0
COC(=O)/C=C/c1ccc(OC(=O)OC)c(OC(=O)OC)c1,0,0,0,0,0,0
C=C(C)CNC(=O)CCc1nnc(Cc2cccc(C(F)(F)F)c2)o1,0,0,0,0,140,0
Cc1ccc(OCC(=O)Nc2ccc3c(c2)OCCO3)cc1C,0,0,0,0,0,0
CSCCCNC(=S)N1CCc2ccccc2C1,0,0,0,0,0,0
COc1ccc2c3c(cccc13)C(=O)N(O)C2=O,0,0,0,0,0,7.1
CCCCOc1ccc(-c2nnc(-c3ccncc3)o2)cc1,0,0,0,0,0,0
Cc1c(/C(O)=C2/C(=O)C(=O)N(Cc3cccnc3)C2c2cccs2)cnn1-c1ccccc1 (stereo not drawn),0,0,0,141,141,0
O=C(O)c1ccc(N=NNc2cccc([N+](=O)[O-])c2)cc1,0,0,0,0,143,4.1
O=C(/C=C/c1ccccc1)/C=C/c1ccccc1,0,0,0,0,0,0
CC(C)(C)c1nnc(NC(=S)Nc2ccccc2)s1,0,0,0,0,140,3.6
CCCCSc1nsc(NC(C)=O)n1,0,0,0,141.7,0,0
CCNC(=O)COC(=O)c1csc2c1CCCC2,0,0,0,0,0,0
O=C(O)c1ccc(NC(=S)NC(=O)c2cccc(COc3ccccc3)c2)cc1,0,0,0,0,0,0
CCc1ccc(OCCNC(=O)c2ccccc2SCc2ccccc2)cc1,134,0,0,0,0,0
CCOc1ncccc1C(=O)N1CCN(c2cc(Cl)ccc2C)CC1,0,0,0,0,0,0
COC(=O)CCn1nnc(-c2ccc(C(C)C)cc2)n1,0,47.7,84.3,0,0,0
CNc1nc(-c2ccccn2)nnc1-c1ccccc1,0,0,0,0,0,13.2
SMILES,STAT3 act,STAT1 blocker,STAT3 inh,APP 5'UTR act,STAT1 activator,NF-kB expr up
O=c1[nH]c(-c2cccnc2)nc2sc(-c3ccccc3)cc12,0,0,0,0,0,0
COc1cc(/C=C(/C(=O)c2cccs2)c2nc3ccccc3[nH]2)cc(OC)c1O,0,0,0,0,0,10
COc1ccc2c(c1)Cc1sc(NC(=O)c3cccs3)nc1-2,0,0,0,0,149,0
Cc1sc2nc(SCC(=O)C(C)(C)C)n(Cc3ccco3)c(=O)c2c1C,0,0,0,0,0,0
O=C1CCC(C(=O)Nc2cccc(Oc3ccccc3)c2)=NN1,0,0,0,0,0,0
CN(C)C(=S)c1ccc2ccccc2n1,0,0,0,0,0,0
Cc1ccc(/C=N/Nc2ccc3ccccc3n2)o1,0,73.0,89.7,182.9,0,0
COc1ccc(-c2nc(-c3cccc(C)c3)no2)cc1OC,0,0,0,0,138,0
Cc1cc(C)c2c(N)c(C(=O)Nc3ncc(C)s3)sc2n1,0,87,108,0,0,0
C(=C\c1ccccc1)/CSc1ccccn1,0,0,0,0,136,0
COc1cccc2sc(Nc3nc(-c4ccccn4)cs3)nc12,0,0,0,0,136,0
COc1ccc(C2CC(=O)Oc3c2c(=O)n(C)c2ccccc32)c(OC)c1OC (stereo not drawn),0,0,0,0,0,0
C(=C\c1ccc2ccccc2n1)/c1ccccc1,-,-,-,175.5,-,-
COc1cccc(NC(=O)Cn2cnc3sc(C)c(S(=O)(=O)N4CCCCC4)c3c2=O)c1,0,0,0,0,0,0
O=C(NCc1ccco1)c1cc(-c2ccc(F)cc2)on1,0,0,0,0,142,0
Brc1cc2c(cc1/C=N/Nc1nc3ccccc3s1)OCO2,0,0,0,0,132,0
COc1ccc(NC2=C(Cl)C(=O)N(CCc3ccccc3)C2=O)cc1,0,0,0,0,142,0
COc1nccc(-c2ccc(F)cc2)c1C#N,0,0,0,0,0,0
O=C(NC1CCCCCC1)C1Cc2ccccc2CN1C(=O)c1ccco1 (stereo not drawn),0,0,0,0,0,0
NS(=O)(=O)c1cc(C(=O)OCC(=O)c2ccc3c(c2)OCCO3)ccc1Cl,0,0,0,0,0,9.84
Cc1ccc(N2C(=O)c3ccc(N)cc3C2=O)cc1C,0,0,0,0,140.8,3.72
CC1(C)CC(=O)c2cnc(N3CCc4ccccc4C3)nc2C1,0,0,0,0,132.7,0
COc1cccc(-c2csc(NC(C)=O)n2)c1,0,0,0,0,137.3,0
c1ccc(-c2csc(Nc3cccnc3)n2)cc1,148.7,0,0,0,136.2,0
CC(C)c1ccc(NC(=O)c2cccc(Br)c2)cc1,0,0,0,0,140.3,0
SMILES,STAT3 act,STAT1 blocker,STAT3 inh,APP 5'UTR act,STAT1 activator,NF-kB expr up
CN(C)/C=N/C(=S)Nc1ccc(Br)cc1F,0,0,0,0,129.9,0
CN1CCc2c(sc3c2C(=O)NC(c2ccccn2)N3)C1 (stereo not drawn),0,0,0,0,0,0
O=[N+]([O-])c1cccc2ccc(/C=C/c3ccc(F)cc3)nc12,135,0,0,0,133,0
CSc1nnc(-c2ccccc2SC)o1,0,0,0,0,0,0
Fc1ccc(OCc2nc3ccccc3s2)cc1,0,0,0,269,136,5.2
Cc1sc2nc3ccc(N4CCCC4)nn3c(=O)c2c1C,-,0,-,0,0,0
CCOc1ccc(/C=C/C(=O)CCC(=O)O)cc1,0,0,0,0,0,-
CCOC(=O)Nc1nc2ccccc2s1,0,0,0,0,0,3.5
CCOC(=O)c1[nH]c2ccc(OC)cc2c1NS(=O)(=O)c1ccc(OC)cc1OC,0,0,0,0,0,0

# Source: PubChem BioAssay (several laboratories)
